Laboratory results taken from ChEMBL document CHEMBL1149790, “Synthesis of some novel thiourea derivatives obtained from 5-[(4-aminophenoxy)methyl]-4-alkyl/aryl-2,4-dihydro-3H-1,2,4-triazole-3-thiones and evaluation as antiviral/anti-HIV and anti-tuberculosis agents” (Eur J Med Chem, 2008).
Values after ≈ are worked out from the molar mass of the structure shown.

What was measured:
Coxsackievirus B4 [1] = assay: Antiviral activity against Coxsackie virus B4 in african green monkey Vero cells assessed as reduction of virus-induced cytopathogenicity; type: functional; details: Enterovirus B
In short: (§1)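 Confluent cell monolayers (E6SM, HEL, HeLa or Vero, per line) inoculated with 100 CCID50 virus; 1 h adsorption, residual virus removed, then incubated with compound at 400, 200, 100 … µg/ml. Cytopathicity scored once complete in untreated virus controls; MIC = concentration inhibiting virus-induced cytopathicity.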

Sindbis virus = assay: Antiviral activity against Sindbis virus in african green monkey Vero cells assessed as reduction of virus-induced cytopathogenicity; type: functional; in short: as §1
[2] = Cytotoxicity against human HEL cells assessed as reduction of cell growth; type: cell-based
In short: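 HEL cells; CC50 = compound concentration reducing cell growth by 50%.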

[3] = tested on: Mammalian orthoreovirus 1; assay: Antiviral activity against Reo virus 1 in african green monkey Vero cells assessed as reduction of virus-induced cytopathogenicity; type: functional; in short: as §1
[4] = tested on: Vesicular stomatitis virus; assay: Antiviral activity against in Vesicular stomatitis virus in human E6SM cells assessed as reduction of virus-induced cytopathogenicity; type: functional; in short: as §1
[5] = tested on: Human immunodeficiency virus 1; assay: Antiviral activity against HIV1 3B in human MT4 cells assessed as protection against virus-induced cytopathogenicity by MTT assay; type: functional, organism-based; set-up: Activity: concentration or dose not given beside the values; details: for IC50: Human immunodeficiency virus 1, 3B, MT4
In short: (§2)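 MT-4 cells at 6 × 10⁵ cells/ml infected with HIV-1 IIIB or HIV-2 ROD at 100–300 CCID50; compounds in serial five-fold dilutions, triplicate mock- and virus-infected wells. MTT viability read at 540 and 690 nm after 5 days, median OD of three wells; EC50 = 50% protection from viral cytopathic effect.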

Human alphaherpesvirus 2 [6] = assay: Antiviral activity against HSV2 G in human E6SM cells assessed as reduction of virus-induced cytopathogenicity; type: functional; details: Human alphaherpesvirus 2, G; in short: as §1
Human respirovirus 3 = assay: Antiviral activity against Parainfluenza 3 virus in african green monkey Vero cells assessed as reduction of virus-induced cytopathogenicity; type: functional; in short: as §1
[7] = tested on: Human immunodeficiency virus 2; assay: Antiviral activity against HIV2 ROD in human MT4 cells assessed as protection against virus-induced cytopathogenicity by MTT assay; type: functional, organism-based; set-up: Activity: concentration or dose not given beside the values; details: for IC50: Human immunodeficiency virus 2, ROD, MT4; in short: as §2
[8] = Cytotoxicity against human MT4 cells by MTT assay; type: cell-based
In short: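 Mock-infected MT-4 cells (6 × 10⁵ cells/ml) with serial five-fold compound dilutions in triplicate; MTT reduction read at 540 and 690 nm after 5 days, median OD of three wells; CC50 = concentration reducing OD540 of mock-infected control by 50%.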

Human alphaherpesvirus 3 [9] = assay: Antiviral activity against TK- VZV 07/1 infected HEL cells assessed as reduction in virus plaque formation; type: functional, organism-based; details: Human alphaherpesvirus 3, 07/1, HEL
Punta Toro virus = assay: Antiviral activity against Punta Toro virus in african green monkey Vero cells assessed as reduction of virus-induced cytopathogenicity; type: functional; in short: as §1
Human alphaherpesvirus 1 [10] = assay: Antiviral activity against thymidine kinase deficient and acyclovir resistant HSV1 KOS in human HEL cells assessed as reduction of virus-induced cytopathogenicity; type: functional; details: Human alphaherpesvirus 1, KOS; in short: as §1
[11] = Cytotoxicity against human HEL cells assessed as alteration of cell morphology; type: cell-based
In short: (§3)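 Uninfected cell cultures exposed to test compounds alongside antiviral assays; minimum cytotoxic concentration (MCC) = concentration causing a microscopically detectable alteration of cell morphology.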

[12] = Cytotoxicity against human HeLa cells; type: cell-based; in short: as §3
Human betaherpesvirus 5 [13] = assay: Antiviral activity against human cytomegalovirus AD169 infected HEL cells assessed as reduction in virus plaque formation; type: functional, organism-based; details: Human betaherpesvirus 5, AD169, HEL
Human betaherpesvirus 5 [14] = assay: Antiviral activity against human cytomegalovirus Davis infected HEL cells assessed as reduction in virus plaque formation; type: functional, organism-based; details: Human betaherpesvirus 5, Davis
Human alphaherpesvirus 3 [15] = assay: Antiviral activity against TK+ VZV OKA infected HEL cells assessed as reduction in virus plaque formation; type: functional, organism-based; details: Human alphaherpesvirus 3, OKA
[16] = Cytotoxicity against human E6SM cells; type: cell-based; details: E6SM cells; in short: as §3
Coxsackievirus B4 [17] = assay: Antiviral activity against Coxsackie virus B4 in human HeLa cells assessed as inhibition of virus-induced cytopathogenicity; type: functional; details: Enterovirus B; in short: as §1
[18] = tested on: Vesicular stomatitis virus; assay: Antiviral activity against in Vesicular stomatitis virus in human HEL cells assessed as reduction of virus-induced cytopathogenicity; type: functional; in short: as §1
Vero = assay: Cytotoxicity against african green monkey Vero cells; type: cell-based; details: chlorocebus sabaeus; in short: as §3
[19] = tested on: Vesicular stomatitis virus; assay: Antiviral activity against vesicular stomatitis virus in human HeLa cells assessed as inhibition of virus-induced cytopathogenicity; type: functional; in short: as §1
Human alphaherpesvirus 2 [20] = assay: Antiviral activity against HSV2 G in human HEL cells assessed as reduction of virus-induced cytopathogenicity; type: functional; details: Human alphaherpesvirus 2, G; in short: as §1
Human alphaherpesvirus 1 [21] = assay: Antiviral activity against HSV1 KOS in human E6SM cells assessed as reduction of virus-induced cytopathogenicity; type: functional; details: Human alphaherpesvirus 1, KOS; in short: as §1
Human alphaherpesvirus 1 [22] = assay: Antiviral activity against thymidine kinase deficient and acyclovir resistant HSV1 KOS in human E6SM cells assessed as reduction of virus-induced cytopathogenicity; type: functional; details: Human alphaherpesvirus 1, KOS; in short: as §1
Human alphaherpesvirus 1 [23] = assay: Antiviral activity against HSV1 KOS in human HEL cells assessed as reduction of virus-induced cytopathogenicity; type: functional; details: Human alphaherpesvirus 1, KOS; in short: as §1
[24] = tested on: Respiratory syncytial virus; assay: Antiviral activity against respiratory syncytial virus in human HeLa cells assessed as inhibition of virus-induced cytopathogenicity; type: functional; in short: as §1

Compound | MIC (Coxsackievirus B4 [1]) [µg/mL] | MIC (Sindbis virus) [µg/mL] | CC50 [2] [µg/mL] | MIC [3] [µg/mL] | MIC [4] [µg/mL] | Activity [5] [%] | IC50 [5] [µg/mL] | MIC (Human alphaherpesvirus 2 [6]) [µg/mL] | MIC (Human respirovirus 3) [µg/mL] | Activity [7] [%] | IC50 [7] [µg/mL] | CC50 [8] [µg/mL] | EC50 (Human alphaherpesvirus 3 [9]) [µg/mL] | MIC (Punta Toro virus) [µg/mL] | MIC (Human alphaherpesvirus 1 [10]) [µg/mL] | MCC [11] [µg/mL] | MCC [12] [µg/mL] | EC50 (Human betaherpesvirus 5 [13]) [µg/mL] | EC50 (Human betaherpesvirus 5 [14]) [µg/mL] | EC50 (Human alphaherpesvirus 3 [15]) [µg/mL] | other results
C=CCNC(=S)Nc1ccc(OCc2n[nH]c(=S)n2C)cc1 | 48 (≈ 143 µM) | > 80 | > 50 | > 80 | > 400 | 1.5 | > 107 | 240 (≈ 715 µM) | > 80 | 3 | > 114 | ≥ 107 | > 100 | > 80 | 240 (≈ 715 µM) | > 400 | 400 | > 100 | > 100 | > 100 | MCC [16]: > 400 µg/mL; MIC (Coxsackievirus B4 [17]): > 80 µg/mL; MIC [18]: > 400 µg/mL; Activity (Vero): 400 µg/mL; MIC [19]: > 80 µg/mL; MIC (Human alphaherpesvirus 2 [20]): 240 µg/mL (≈ 715 µM); MIC (Human alphaherpesvirus 1 [21]): > 400 µg/mL; MIC (Human alphaherpesvirus 1 [22]): 240 µg/mL (≈ 715 µM); MIC (Human alphaherpesvirus 1 [23]): > 400 µg/mL; MIC [24]: > 80 µg/mL
S=C(Nc1ccccc1)Nc1ccc(OCc2n[nH]c(=S)n2-c2ccccc2)cc1 | > 16 | > 16 | > 50 | > 16 | > 80 | 5.5 | > 30.6 | > 80 | > 16 | 4.5 | > 41.5 | 44.1 (≈ 102 µM) | 39 (≈ 90 µM) | > 16 | > 80 | 400 | 80 | > 20 | 37 (≈ 85.3 µM) | 26 (≈ 60 µM) | MCC [16]: 400 µg/mL; MIC (Coxsackievirus B4 [17]): > 16 µg/mL; MIC [18]: > 80 µg/mL; Activity (Vero): 80 µg/mL; MIC [19]: > 16 µg/mL; MIC (Human alphaherpesvirus 2 [20]): > 80 µg/mL; MIC (Human alphaherpesvirus 1 [21]): > 80 µg/mL; MIC (Human alphaherpesvirus 1 [22]): > 80 µg/mL; MIC (Human alphaherpesvirus 1 [23]): > 80 µg/mL; MIC [24]: > 16 µg/mL
C=CCNC(=S)Nc1ccc(OCc2n[nH]c(=S)n2-c2ccccc2)cc1 | 48 (≈ 121 µM) | > 80 | > 50 | > 80 | 240 (≈ 604 µM) | 1.5 | > 92.3 | 240 (≈ 604 µM) | > 80 | 0.5 | > 103 | 107 (≈ 269 µM) | > 100 | > 80 | 240 (≈ 604 µM) | > 400 | 400 | > 100 | > 100 | > 100 | MCC [16]: > 400 µg/mL; MIC (Coxsackievirus B4 [17]): > 80 µg/mL; MIC [18]: 240 µg/mL (≈ 604 µM); Activity (Vero): 400 µg/mL; MIC [19]: > 80 µg/mL; MIC (Human alphaherpesvirus 2 [20]): 240 µg/mL (≈ 604 µM); MIC (Human alphaherpesvirus 1 [21]): 240 µg/mL (≈ 604 µM); MIC (Human alphaherpesvirus 1 [22]): 240 µg/mL (≈ 604 µM); MIC (Human alphaherpesvirus 1 [23]): 240 µg/mL (≈ 604 µM); MIC [24]: > 80 µg/mL
